The values below come from ChEMBL document CHEMBL1142096, “Reduced susceptibility of Haemophilus influenzae to the peptide deformylase inhibitor LBM415 can result from target protein overexpression due to amplified chromosomal def gene copy number” (2007).

Common to all, as to type: functional
The subject of assay [1] is Haemophilus influenzae. Kind of assay: Antimicrobial activity against Haemophilus influenzae NB65044 by broth microdilution method. A digest of the protocol:
(§1)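 MIC by CLSI broth microdilution, twofold serial dilutions in HTM broth.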

Assay [2] concerns Haemophilus influenzae. Kind of assay: Antimicrobial activity against Haemophilus influenzae CDS40 mutant with acrB insertional inactivation by broth microdilution method. A digest of the protocol: as §1
Assay [3] deals with Haemophilus influenzae. Kind of assay: Antimicrobial activity against Haemophilus influenzae CDS23 mutant overexpressing Def by broth microdilution method. A digest of the protocol:
as §1
On the technique in general: Broth dilution looks for growth in wells or tubes with falling amounts of substance.

Assay [4] has as its system Haemophilus influenzae. Kind of assay: Antimicrobial activity against Haemophilus influenzae CDS01 mutant with acrB insertional inactivation by broth microdilution method. Put shortly:
as §1

In brackets after ≈: the same amount, converted by molar mass.

Consider `CCCC[C@H](CN(O)C=O)C(=O)N1CCC[C@H]1C(=O)Nc1ccc(F)c[n+]1[O-]`, for which the MIC against Haemophilus influenzae [1] stood at 4 mg/L (≈ 10.1 µM); with Haemophilus influenzae [2], 4 mg/L (≈ 10.1 µM); in the assay on Haemophilus influenzae [3] it was 64 mg/L (≈ 161 µM); with Haemophilus influenzae [4], 0.25 mg/L (≈ 0.631 µM).
On to `CCC[C@@H]1C[C@@H](C(=O)N[C@@H]([C@H]2O[C@H](SC)[C@H](O)[C@@H](O)[C@H]2O)[C@H](C)Cl)N(C)C1` [CLINDAMYCIN], for which the MIC worked out at 8 mg/L (≈ 18.8 µM) in the assay on Haemophilus influenzae [1], 0.5 mg/L (≈ 1.18 µM) in the assay on Haemophilus influenzae [2], 4 mg/L (≈ 9.41 µM) in the assay on Haemophilus influenzae [3] and 0.5 mg/L (≈ 1.18 µM) with Haemophilus influenzae [4].
Regarding `CN(C)[C@@H]1C(O)=C(C(N)=O)C(=O)[C@@]2(O)C(O)=C3C(=O)c4c(O)cccc4[C@@](C)(O)[C@H]3C[C@@H]12` [TETRACYCLINE], the MIC against Haemophilus influenzae [1], with Haemophilus influenzae [2], in the assay on Haemophilus influenzae [3] and in the assay on Haemophilus influenzae [4] was 0.5 mg/L (≈ 1.13 µM) in each case.
